Data as given in ChEMBL document CHEMBL4359830, “Discovery and structure-activity relationship of novel diphenylthiazole derivatives as BTK inhibitor with potent activity against B cell lymphoma cell lines” (Eur J Med Chem, 2019).

Tested on: Ramos
Assay: Antiproliferative activity against human Ramos cells at 40 uM measured after 72 hrs by CCK-8 assay relative to control
Assay type: functional
Conditions: Homo sapiens, Ramos, 72 h
Summary of the method: (§1)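 Ramos or Raji cells in RPMI-1640 with 10% FBS and 1% penicillin-streptomycin at 37 °C, 5% CO2. Seeded at 2000–3000 cells/well one day before compound addition. Exposure 72 h, then CCK-8 with absorbance at 450 nm. […] Single-point inhibition at 40 µM reported as mean ± standard deviation.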

Row | SMILES | inhibition at 40 µM
1 | NC(=O)c1sc(-c2cccc(NC(=O)c3ccc(C(F)(F)F)cc3)c2)nc1Nc1ccc(N2CCOCC2)cc1 | 25.2%
2 | NC(=O)c1sc(-c2cccc(NC(=O)c3ccc(C(F)(F)F)cc3)c2)nc1Nc1ccc(C(=O)N2CCOCC2)cc1 | 83.8%
3 | CCOC(=O)c1sc(-c2cccc(NC(=O)c3ccc(F)cc3)c2)nc1Nc1ccc(N2CCOCC2)cc1 | 3.96%
4 | CN1CCN(c2ccc(Nc3nc(-c4cccc(NC(=O)[C@H]5CC[C@H](C)CC5)c4)sc3C(N)=O)cc2)CC1 | 55%
5 | CCOC(=O)c1sc(-c2cccc(NC(=O)c3ccc(C(F)(F)F)cn3)c2)nc1Nc1ccc(N2CCN(C)CC2)cc1 | 19%
6 | CCOC(=O)c1sc(-c2cccc(NC(=O)c3ccc(C#N)cc3)c2)nc1Nc1ccc(N2CCN(C)CC2)cc1 | 97.5%
7 | CC(C)(C)c1ccc(C(=O)Nc2cccc(-c3nc(Nc4ccc(N5CCOCC5)cc4)c(C(=O)O)s3)c2)cc1 | 94.3%
8 | CCOC(=O)c1sc(-c2cccc(NC(=O)c3ccc(C(C)(C)C)cc3)c2)nc1Nc1ccc(C(=O)N2CCOCC2)cc1 | 82.6%
9 | CCOC(=O)c1sc(-c2cccc(NC(=O)c3ccco3)c2)nc1Nc1ccc(N2CCN(C)CC2)cc1 | 50.2%
10 | CCOC(=O)c1sc(-c2cccc(NC(=O)c3ccccc3)c2)nc1Nc1ccc(N2CCN(C)CC2)cc1 | 77.1%
11 | CCOC(=O)c1sc(-c2cccc(NC(=O)c3ccc(F)cc3)c2)nc1Nc1ccc(N2CCN(C)CC2)cc1 | 3.53%
12 | NC(=O)c1sc(-c2cccc(NC(=O)c3ccc(F)cc3)c2)nc1Nc1ccc(C(=O)N2CCOCC2)cc1 | 91.5%
13 | CCOC(=O)c1sc(-c2cccc(NC(=O)c3ccc(C(C)(C)C)cc3)c2)nc1Nc1ccc(N2CCN(C)CC2)cc1 | 21.2%
14 | CN1CCN(c2ccc(Nc3nc(-c4cccc(NC(=O)c5ccco5)c4)sc3C(N)=O)cc2)CC1 | 96.7%
15 | CCOC(=O)c1sc(-c2cccc(NC(=O)c3ccc(Cl)cc3)c2)nc1Nc1ccc(N2CCN(C)CC2)cc1 | 46.9%
16 | CCOC(=O)c1sc(-c2cccc(NC(=O)c3ccc(F)cc3)c2)nc1Nc1ccc(C(=O)N2CCOCC2)cc1 | 31.1%
17 | CCOC(=O)c1sc(-c2cccc(NC(=O)c3ccc(F)c(Cl)c3)c2)nc1Nc1ccc(N2CCN(C)CC2)cc1 | 72.5%
18 | CN1CCN(c2ccc(Nc3nc(-c4cccc(NC(=O)c5ccc(C(F)(F)F)cn5)c4)sc3C(N)=O)cc2)CC1 | 96.6%
19 | CCOC(=O)c1sc(-c2cccc(NC(=O)c3ccc(C(F)(F)F)cc3)c2)nc1Nc1ccc(N2CCN(C)CC2)cc1 | 18.4%
20 | CN1CCN(c2ccc(Nc3nc(-c4cccc(NC(=O)c5cccc(F)c5)c4)sc3C(N)=O)cc2)CC1 | 16.2%
21 | CC(C)(C)c1ccc(C(=O)Nc2cccc(-c3nc(Nc4ccc(N5CCOCC5)cc4)c(C(N)=O)s3)c2)cc1 | 5.57%
22 | CN1CCN(c2ccc(Nc3nc(-c4cccc(NC(=O)c5ccc(F)cc5)c4)sc3C(N)=O)cc2)CC1 | 95.9%

Tested on: Ramos
Assay: Potency index, ratio of ibrutinib IC50 to compound IC50 for antiproliferative activity against human Ramos cells
Assay type: functional
Conditions: not given

Row | SMILES | Ratio IC50
23 | CN1CCN(c2ccc(Nc3nc(-c4cccc(NC(=O)c5ccc(F)cc5)c4)sc3C(N)=O)cc2)CC1 | 10

Tested on: Ramos
Assay: Antiproliferative activity against human Ramos cells measured after 72 hrs by CCK-8 assay
Assay type: functional, cell-based
Conditions: not given
Summary of the method: as §1

Row | SMILES | IC50
24 | NC(=O)c1sc(-c2cccc(NC(=O)c3ccc(C(F)(F)F)cc3)c2)nc1Nc1ccc(C(=O)N2CCOCC2)cc1 | 29.8 µM
25 | CCOC(=O)c1sc(-c2cccc(NC(=O)c3ccc(C#N)cc3)c2)nc1Nc1ccc(N2CCN(C)CC2)cc1 | 4.28 µM
26 | CC(C)(C)c1ccc(C(=O)Nc2cccc(-c3nc(Nc4ccc(N5CCOCC5)cc4)c(C(=O)O)s3)c2)cc1 | 4.37 µM
27 | CCOC(=O)c1sc(-c2cccc(NC(=O)c3ccc(C(C)(C)C)cc3)c2)nc1Nc1ccc(C(=O)N2CCOCC2)cc1 | 25.2 µM
28 | CCOC(=O)c1sc(-c2cccc(NC(=O)c3ccccc3)c2)nc1Nc1ccc(N2CCN(C)CC2)cc1 | 24.8 µM
29 | NC(=O)c1sc(-c2cccc(NC(=O)c3ccc(F)cc3)c2)nc1Nc1ccc(C(=O)N2CCOCC2)cc1 | 13 µM
30 | CN1CCN(c2ccc(Nc3nc(-c4cccc(NC(=O)c5ccco5)c4)sc3C(N)=O)cc2)CC1 | 19.7 µM
31 | CCOC(=O)c1sc(-c2cccc(NC(=O)c3ccc(F)c(Cl)c3)c2)nc1Nc1ccc(N2CCN(C)CC2)cc1 | 29.2 µM
32 | CN1CCN(c2ccc(Nc3nc(-c4cccc(NC(=O)c5ccc(C(F)(F)F)cn5)c4)sc3C(N)=O)cc2)CC1 | 19.8 µM
33 | CN1CCN(c2ccc(Nc3nc(-c4cccc(NC(=O)c5ccc(F)cc5)c4)sc3C(N)=O)cc2)CC1 | 1.42 µM

Tested on: Raji
Assay: Antiproliferative activity against human Raji cells at 40 uM measured after 72 hrs by CCK-8 assay relative to control
Assay type: functional
Conditions: Homo sapiens, Raji, 72 h
Summary of the method: as §1

Row | SMILES | inhibition at 40 µM
34 | NC(=O)c1sc(-c2cccc(NC(=O)c3ccc(C(F)(F)F)cc3)c2)nc1Nc1ccc(N2CCOCC2)cc1 | 7.48%
35 | NC(=O)c1sc(-c2cccc(NC(=O)c3ccc(C(F)(F)F)cc3)c2)nc1Nc1ccc(C(=O)N2CCOCC2)cc1 | 43.8%
36 | CCOC(=O)c1sc(-c2cccc(NC(=O)c3ccc(F)cc3)c2)nc1Nc1ccc(N2CCOCC2)cc1 | 25.8%
37 | CN1CCN(c2ccc(Nc3nc(-c4cccc(NC(=O)[C@H]5CC[C@H](C)CC5)c4)sc3C(N)=O)cc2)CC1 | 22.4%
38 | CCOC(=O)c1sc(-c2cccc(NC(=O)c3ccc(C(F)(F)F)cn3)c2)nc1Nc1ccc(N2CCN(C)CC2)cc1 | 20.8%
39 | CCOC(=O)c1sc(-c2cccc(NC(=O)c3ccc(C#N)cc3)c2)nc1Nc1ccc(N2CCN(C)CC2)cc1 | 79.1%
40 | CC(C)(C)c1ccc(C(=O)Nc2cccc(-c3nc(Nc4ccc(N5CCOCC5)cc4)c(C(=O)O)s3)c2)cc1 | 93.8%
41 | CCOC(=O)c1sc(-c2cccc(NC(=O)c3ccc(C(C)(C)C)cc3)c2)nc1Nc1ccc(C(=O)N2CCOCC2)cc1 | 13.2%
42 | CCOC(=O)c1sc(-c2cccc(NC(=O)c3ccco3)c2)nc1Nc1ccc(N2CCN(C)CC2)cc1 | 87.6%
43 | CCOC(=O)c1sc(-c2cccc(NC(=O)c3ccccc3)c2)nc1Nc1ccc(N2CCN(C)CC2)cc1 | 42%
44 | CCOC(=O)c1sc(-c2cccc(NC(=O)c3ccc(F)cc3)c2)nc1Nc1ccc(N2CCN(C)CC2)cc1 | 16.8%
45 | NC(=O)c1sc(-c2cccc(NC(=O)c3ccc(F)cc3)c2)nc1Nc1ccc(C(=O)N2CCOCC2)cc1 | 82.5%
46 | CCOC(=O)c1sc(-c2cccc(NC(=O)c3ccc(C(C)(C)C)cc3)c2)nc1Nc1ccc(N2CCN(C)CC2)cc1 | 4.22%
47 | CN1CCN(c2ccc(Nc3nc(-c4cccc(NC(=O)c5ccco5)c4)sc3C(N)=O)cc2)CC1 | 84.3%
48 | CCOC(=O)c1sc(-c2cccc(NC(=O)c3ccc(Cl)cc3)c2)nc1Nc1ccc(N2CCN(C)CC2)cc1 | 24.3%
49 | CCOC(=O)c1sc(-c2cccc(NC(=O)c3ccc(F)cc3)c2)nc1Nc1ccc(C(=O)N2CCOCC2)cc1 | 37.3%
50 | CCOC(=O)c1sc(-c2cccc(NC(=O)c3ccc(F)c(Cl)c3)c2)nc1Nc1ccc(N2CCN(C)CC2)cc1 | 20.7%
51 | CN1CCN(c2ccc(Nc3nc(-c4cccc(NC(=O)c5ccc(C(F)(F)F)cn5)c4)sc3C(N)=O)cc2)CC1 | 84.6%
52 | CCOC(=O)c1sc(-c2cccc(NC(=O)c3ccc(C(F)(F)F)cc3)c2)nc1Nc1ccc(N2CCN(C)CC2)cc1 | 33%
53 | CN1CCN(c2ccc(Nc3nc(-c4cccc(NC(=O)c5cccc(F)c5)c4)sc3C(N)=O)cc2)CC1 | 2.78%
54 | CC(C)(C)c1ccc(C(=O)Nc2cccc(-c3nc(Nc4ccc(N5CCOCC5)cc4)c(C(N)=O)s3)c2)cc1 | 4.42%
55 | CN1CCN(c2ccc(Nc3nc(-c4cccc(NC(=O)c5ccc(F)cc5)c4)sc3C(N)=O)cc2)CC1 | 95.3%

Molecular target: Tyrosine-protein kinase BTK (Homo sapiens, UniProt Q06187)
Assay: Inhibition of human recombinant full length N-terminal His tagged BTK expressed in baculovirus infected Sf9 cells using poly (Glu,Tyr) 4:1 as substrate measured after 60 mins in presence of ATP by ADP-Glo kinase assay
Conditions: not given

Tyrosine-protein kinase BTK, sequence (Q06187 whole entry): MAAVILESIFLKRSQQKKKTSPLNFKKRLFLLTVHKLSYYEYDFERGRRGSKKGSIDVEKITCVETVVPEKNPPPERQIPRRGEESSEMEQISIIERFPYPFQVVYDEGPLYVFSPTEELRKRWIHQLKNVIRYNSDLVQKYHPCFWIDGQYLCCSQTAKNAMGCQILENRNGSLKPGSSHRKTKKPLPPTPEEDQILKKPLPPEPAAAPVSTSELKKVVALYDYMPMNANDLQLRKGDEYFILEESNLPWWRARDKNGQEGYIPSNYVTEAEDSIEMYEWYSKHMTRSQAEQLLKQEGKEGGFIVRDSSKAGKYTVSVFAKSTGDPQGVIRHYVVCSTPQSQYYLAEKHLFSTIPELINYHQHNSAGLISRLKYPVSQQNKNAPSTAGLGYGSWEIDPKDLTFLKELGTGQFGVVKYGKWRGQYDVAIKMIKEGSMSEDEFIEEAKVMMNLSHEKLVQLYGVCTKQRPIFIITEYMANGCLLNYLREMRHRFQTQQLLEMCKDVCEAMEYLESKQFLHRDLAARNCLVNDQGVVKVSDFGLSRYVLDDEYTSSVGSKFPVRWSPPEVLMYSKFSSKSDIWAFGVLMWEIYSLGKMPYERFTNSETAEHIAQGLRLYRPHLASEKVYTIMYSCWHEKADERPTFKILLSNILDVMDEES

Row | SMILES | IC50
56 | NC(=O)c1sc(-c2cccc(NC(=O)c3ccc(C(F)(F)F)cc3)c2)nc1Nc1ccc(N2CCOCC2)cc1 | 6.75 µM
57 | NC(=O)c1sc(-c2cccc(NC(=O)c3ccc(C(F)(F)F)cc3)c2)nc1Nc1ccc(C(=O)N2CCOCC2)cc1 | 0.617 µM
58 | CN1CCN(c2ccc(Nc3nc(-c4cccc(NC(=O)[C@H]5CC[C@H](C)CC5)c4)sc3C(N)=O)cc2)CC1 | 0.105 µM
59 | CCOC(=O)c1sc(-c2cccc(NC(=O)c3ccc(C#N)cc3)c2)nc1Nc1ccc(N2CCN(C)CC2)cc1 | 5.17 µM
60 | CC(C)(C)c1ccc(C(=O)Nc2cccc(-c3nc(Nc4ccc(N5CCOCC5)cc4)c(C(=O)O)s3)c2)cc1 | 5.32 µM
61 | CCOC(=O)c1sc(-c2cccc(NC(=O)c3ccco3)c2)nc1Nc1ccc(N2CCN(C)CC2)cc1 | 0.161 µM
62 | CCOC(=O)c1sc(-c2cccc(NC(=O)c3ccccc3)c2)nc1Nc1ccc(N2CCN(C)CC2)cc1 | 37.1 µM
63 | NC(=O)c1sc(-c2cccc(NC(=O)c3ccc(F)cc3)c2)nc1Nc1ccc(C(=O)N2CCOCC2)cc1 | 0.733 µM
64 | CN1CCN(c2ccc(Nc3nc(-c4cccc(NC(=O)c5ccco5)c4)sc3C(N)=O)cc2)CC1 | 0.073 µM
65 | CN1CCN(c2ccc(Nc3nc(-c4cccc(NC(=O)c5ccc(C(F)(F)F)cn5)c4)sc3C(N)=O)cc2)CC1 | 0.637 µM
66 | CC(C)(C)c1ccc(C(=O)Nc2cccc(-c3nc(Nc4ccc(N5CCOCC5)cc4)c(C(N)=O)s3)c2)cc1 | 2.23 µM
67 | CN1CCN(c2ccc(Nc3nc(-c4cccc(NC(=O)c5ccc(F)cc5)c4)sc3C(N)=O)cc2)CC1 | 0.862 µM

Tested on: Raji
Assay: Antiproliferative activity against human Raji cells measured after 72 hrs by CCK-8 assay
Assay type: functional, cell-based
Conditions: not given
Summary of the method: as §1

Row | SMILES | IC50
68 | NC(=O)c1sc(-c2cccc(NC(=O)c3ccc(C(F)(F)F)cc3)c2)nc1Nc1ccc(C(=O)N2CCOCC2)cc1 | 75.3 µM
69 | CCOC(=O)c1sc(-c2cccc(NC(=O)c3ccc(C#N)cc3)c2)nc1Nc1ccc(N2CCN(C)CC2)cc1 | 14 µM
70 | CC(C)(C)c1ccc(C(=O)Nc2cccc(-c3nc(Nc4ccc(N5CCOCC5)cc4)c(C(=O)O)s3)c2)cc1 | 5.74 µM
71 | CCOC(=O)c1sc(-c2cccc(NC(=O)c3ccco3)c2)nc1Nc1ccc(N2CCN(C)CC2)cc1 | 15.1 µM
72 | NC(=O)c1sc(-c2cccc(NC(=O)c3ccc(F)cc3)c2)nc1Nc1ccc(C(=O)N2CCOCC2)cc1 | 35.4 µM
73 | CN1CCN(c2ccc(Nc3nc(-c4cccc(NC(=O)c5ccco5)c4)sc3C(N)=O)cc2)CC1 | 37.4 µM
74 | CN1CCN(c2ccc(Nc3nc(-c4cccc(NC(=O)c5ccc(C(F)(F)F)cn5)c4)sc3C(N)=O)cc2)CC1 | 24.5 µM
75 | CN1CCN(c2ccc(Nc3nc(-c4cccc(NC(=O)c5ccc(F)cc5)c4)sc3C(N)=O)cc2)CC1 | 2.82 µM
